ChEMBL document CHEMBL1152689, “Synthesis, tautomerism, and antimicrobial, anti-HCV, anti-SSPE, antioxidant, and antitumor activities of arylazobenzosuberones” (Bioorg Med Chem, 2009)
pIC50: −log10 of the molar value. Converted amounts (≈) assume the structure as drawn. The source made the active and inactive calls. The rule behind the calls is not given here.

How the values were obtained:
Penicillium italicum [1] = test: Antimicrobial activity against Penicillium italicum at 5 ug/mL by agar diffusion method; type: functional; details: read-out: IZ
[2] = system: Syncephalastrum racemosum; test: Antimicrobial activity against Syncephalastrum racemosum at 5 ug/mL by agar diffusion method; type: functional; details: read-out: IZ
Candida albicans [3] = test: Antimicrobial activity against Candida albicans at 5 ug/mL by agar diffusion method; type: functional; details: read-out: IZ
Staphylococcus aureus [4] = test: Antimicrobial activity against Staphylococcus aureus at 5 ug/mL by agar diffusion method; type: functional; details: read-out: IZ
Pseudomonas aeruginosa [5] = test: Antimicrobial activity against Pseudomonas aeruginosa at 5 ug/mL by agar diffusion method; type: functional; details: read-out: IZ
Bacillus subtilis [6] = test: Antimicrobial activity against Bacillus subtilis at 5 ug/mL by agar diffusion method; type: functional; details: read-out: IZ
Escherichia coli [7] = test: Antimicrobial activity against Escherichia coli at 5 ug/mL by agar diffusion method; type: functional; details: read-out: IZ
Aspergillus fumigatus [8] = test: Antimicrobial activity against Aspergillus fumigatus at 2.5 ug/mL by agar diffusion method; type: functional; details: read-out: IZ
Penicillium italicum [9] = test: Antimicrobial activity against Penicillium italicum at 2.5 ug/mL by agar diffusion method; type: functional; details: read-out: IZ
[10] = system: Syncephalastrum racemosum; test: Antimicrobial activity against Syncephalastrum racemosum at 2.5 ug/mL by agar diffusion method; type: functional; details: read-out: IZ
Candida albicans [11] = test: Antimicrobial activity against Candida albicans at 2.5 ug/mL by agar diffusion method; type: functional; details: read-out: IZ
Staphylococcus aureus [12] = test: Antimicrobial activity against Staphylococcus aureus at 2.5 ug/mL by agar diffusion method; type: functional; details: read-out: IZ
Pseudomonas aeruginosa [13] = test: Antimicrobial activity against Pseudomonas aeruginosa at 2.5 ug/mL by agar diffusion method; type: functional; details: read-out: IZ
Bacillus subtilis [14] = test: Antimicrobial activity against Bacillus subtilis at 2.5 ug/mL by agar diffusion method; type: functional; details: read-out: IZ
Escherichia coli [15] = test: Antimicrobial activity against Escherichia coli at 2.5 ug/mL by agar diffusion method; type: functional; details: read-out: IZ
Aspergillus fumigatus [16] = test: Antimicrobial activity against Aspergillus fumigatus at 1.25 ug/mL by agar diffusion method; type: functional; details: read-out: IZ
Penicillium italicum [17] = test: Antimicrobial activity against Penicillium italicum at 1.25 ug/mL by agar diffusion method; type: functional; details: read-out: IZ
[18] = system: Syncephalastrum racemosum; test: Antimicrobial activity against Syncephalastrum racemosum at 1.25 ug/mL by agar diffusion method; type: functional; details: read-out: IZ
Candida albicans [19] = test: Antimicrobial activity against Candida albicans at 1.25 ug/mL by agar diffusion method; type: functional; details: read-out: IZ
Staphylococcus aureus [20] = test: Antimicrobial activity against Staphylococcus aureus at 1.25 ug/mL by agar diffusion method; type: functional; details: read-out: IZ
Pseudomonas aeruginosa [21] = test: Antimicrobial activity against Pseudomonas aeruginosa at 1.25 ug/mL by agar diffusion method; type: functional; details: read-out: IZ
Bacillus subtilis [22] = test: Antimicrobial activity against Bacillus subtilis at 1.25 ug/mL by agar diffusion method; type: functional; details: read-out: IZ
Escherichia coli [23] = test: Antimicrobial activity against Escherichia coli at 1.25 ug/mL by agar diffusion method; type: functional; details: read-out: IZ
Hepatitis C virus = test: Antiviral activity against HCV by cell based replicon assay; type: functional, Hepacivirus hominis
Summary of the method: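 HCV replicon cells plated at 1×10^4 per well. Next day incubated at 37 °C with serially diluted compound in DMEM with 2% FBS and 0.5% DMSO. HCV RNA copy number measured by quantitative RT-PCR on total cellular RNA. Each point is the average of five replicates. Cytotoxicity measured by MTS in parallel.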

Measles morbillivirus = test: Antiviral activity against Measles virus infected in intracranially dosed hamster assessed as inhibition of subacute sclerosing panencephalitis; type: functional
Summary of the method: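 Hamsters under ether anesthesia injected intracranially, into the subarachnoid space at 2 mm depth, at 5, 10 and 20 mg/kg/day for 10 days. Four animals per group sacrificed on days 1–20. Brains homogenized in PBS and centrifuged, supernatant deproteinized with ethanol, then MIC in brain tissue determined by HPLC and bioassay.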

[24] = system: Radical scavenging activity; test: Antioxidant activity assessed as DPPH free radical scavenging activity by measuring reduction in DPPH absorbance by ELISA relative to untreated control; type: functional; set-up: concentration or dose not given beside the values
Summary of the method: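 Test compounds dissolved in DMSO, ascorbic acid standard in water, both serially diluted. 10 µl sample added to 90 µl of 100 µM DPPH in methanol and kept in the dark at 37 °C for 30 min. Absorbance read at 515 nm. Blank is DMSO plus DPPH. % reduction = (A_B − A_A)/A_B × 100. Run in triplicate.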

[25] = Antioxidant activity assessed as inhibition of peroxynitrite-mediated 3-nitrotyrosine formation by HPLC; type: functional
Summary of the method: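 Tyrosine and peroxynitrite, each 100 µM, reacted with compound at 0–300 µM in 100 mM phosphate buffer pH 7.4 at 37 °C for 15 min. Peroxynitrite made from acidified H2O2 plus KNO2, quenched with NaOH, and kept on ice no longer than 30 min before use.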

MC-38 = test: Antitumor activity against mouse Colon 38 cells implanted in iv dosed C57BL/6 mouse administered as single dose; type: functional, organism-based
Summary of the method: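 Female C57BL/6 mice, 6 weeks old, given about 30 mg Colon 38 tumor tissue s.c. in the flank. Randomized into groups of n = 5 when tumors reached about 300 mm3 (day 1). Compound in 5% glucose given as a single iv tail-vein dose on day 1; controls received 5% glucose. Tumor volume = (length × width²)/2 and body weight tracked.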

[26] = target: DNA topoisomerase 2-alpha (Mus musculus) (UniProt Q01320); test: Inhibition of topoisomerase 2 from mouse P388 cells assessed as relaxation of pBR322 DNA by agarose gel electrophoresis relative to etoposide; type: cell-based
Chain of DNA topoisomerase 2-alpha (Mus musculus) (Q01320 whole entry): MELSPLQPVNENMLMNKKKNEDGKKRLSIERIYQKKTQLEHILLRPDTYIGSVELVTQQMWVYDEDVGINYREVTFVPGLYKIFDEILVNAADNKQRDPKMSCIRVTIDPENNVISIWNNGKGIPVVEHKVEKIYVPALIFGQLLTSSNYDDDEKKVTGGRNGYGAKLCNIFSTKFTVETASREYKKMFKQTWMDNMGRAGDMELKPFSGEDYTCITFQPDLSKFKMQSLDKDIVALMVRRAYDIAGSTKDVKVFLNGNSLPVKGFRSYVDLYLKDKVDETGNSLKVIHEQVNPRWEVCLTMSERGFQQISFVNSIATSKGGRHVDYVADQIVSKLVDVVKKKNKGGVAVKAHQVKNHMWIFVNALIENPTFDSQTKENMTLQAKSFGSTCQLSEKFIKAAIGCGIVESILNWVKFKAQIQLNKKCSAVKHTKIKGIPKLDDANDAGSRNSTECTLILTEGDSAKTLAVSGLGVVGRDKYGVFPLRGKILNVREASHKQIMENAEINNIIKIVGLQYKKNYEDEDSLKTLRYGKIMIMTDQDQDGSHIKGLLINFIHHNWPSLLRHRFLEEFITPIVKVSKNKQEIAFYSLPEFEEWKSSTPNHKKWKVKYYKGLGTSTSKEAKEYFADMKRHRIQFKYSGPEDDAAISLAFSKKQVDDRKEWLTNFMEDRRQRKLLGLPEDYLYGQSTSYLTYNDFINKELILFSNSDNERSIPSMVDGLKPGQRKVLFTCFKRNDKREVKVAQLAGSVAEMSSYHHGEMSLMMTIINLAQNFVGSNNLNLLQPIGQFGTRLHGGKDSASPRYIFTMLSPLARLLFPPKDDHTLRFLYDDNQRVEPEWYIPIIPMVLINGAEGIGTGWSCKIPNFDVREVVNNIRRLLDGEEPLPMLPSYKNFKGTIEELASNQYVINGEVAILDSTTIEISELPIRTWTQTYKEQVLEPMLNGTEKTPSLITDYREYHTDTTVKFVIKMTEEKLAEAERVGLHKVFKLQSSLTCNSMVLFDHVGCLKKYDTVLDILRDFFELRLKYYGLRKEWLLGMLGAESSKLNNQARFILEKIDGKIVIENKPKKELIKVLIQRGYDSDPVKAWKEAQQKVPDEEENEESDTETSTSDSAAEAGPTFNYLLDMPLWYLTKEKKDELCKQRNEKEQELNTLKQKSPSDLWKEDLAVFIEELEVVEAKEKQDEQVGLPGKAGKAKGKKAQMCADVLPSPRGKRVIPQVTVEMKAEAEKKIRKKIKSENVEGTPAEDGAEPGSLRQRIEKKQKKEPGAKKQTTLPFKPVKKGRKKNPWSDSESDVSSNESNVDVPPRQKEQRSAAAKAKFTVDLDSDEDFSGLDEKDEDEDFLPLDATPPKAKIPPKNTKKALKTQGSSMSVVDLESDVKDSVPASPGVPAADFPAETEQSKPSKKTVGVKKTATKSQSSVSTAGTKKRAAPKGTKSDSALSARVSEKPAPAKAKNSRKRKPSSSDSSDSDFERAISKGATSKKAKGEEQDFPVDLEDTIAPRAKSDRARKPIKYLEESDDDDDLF
Summary of the method: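 Topoisomerase II purified from P388 cells. One unit relaxes 0.125 µg supercoiled pBR322 DNA, incubated with or without inhibitor at 30 °C for 1 h in 50 mM Tris-HCl pH 8.0, 100 mM KCl, 10 mM MgCl2, 0.5 mM DTT, 1 mM ATP and 30 µg/ml BSA. Products run on 0.7% agarose in TBE, stained with ethidium bromide and imaged under UV.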

[27] = target: T1, DNA topoisomerase 1 (Homo sapiens) (UniProt P11387); test: Inhibition of topoisomerase 1 relative to etoposide
T1 sequence (whole entry): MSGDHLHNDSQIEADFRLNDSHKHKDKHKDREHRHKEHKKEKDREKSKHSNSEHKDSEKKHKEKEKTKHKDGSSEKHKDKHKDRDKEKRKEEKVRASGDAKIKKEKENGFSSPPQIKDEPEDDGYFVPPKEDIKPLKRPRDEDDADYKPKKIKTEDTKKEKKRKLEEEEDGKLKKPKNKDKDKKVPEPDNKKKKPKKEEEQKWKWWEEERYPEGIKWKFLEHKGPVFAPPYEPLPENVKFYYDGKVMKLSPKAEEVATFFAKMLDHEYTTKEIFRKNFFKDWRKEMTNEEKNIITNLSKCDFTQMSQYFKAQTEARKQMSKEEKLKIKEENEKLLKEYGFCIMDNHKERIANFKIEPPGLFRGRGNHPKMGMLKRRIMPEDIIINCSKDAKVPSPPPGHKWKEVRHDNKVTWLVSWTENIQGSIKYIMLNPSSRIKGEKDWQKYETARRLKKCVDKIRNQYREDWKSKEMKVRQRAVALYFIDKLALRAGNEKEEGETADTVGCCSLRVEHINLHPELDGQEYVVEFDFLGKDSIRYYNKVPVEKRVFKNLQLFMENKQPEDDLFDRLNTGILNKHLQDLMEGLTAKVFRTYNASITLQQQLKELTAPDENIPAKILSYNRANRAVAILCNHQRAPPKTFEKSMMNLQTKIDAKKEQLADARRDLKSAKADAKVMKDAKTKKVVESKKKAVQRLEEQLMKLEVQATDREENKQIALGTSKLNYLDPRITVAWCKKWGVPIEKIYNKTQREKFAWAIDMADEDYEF

Aspergillus fumigatus [28] = test: Antimicrobial activity against Aspergillus fumigatus at 5 ug/mL by agar diffusion method; type: functional; details: read-out: IZ

Row | Structure (SMILES) | zone of inhibition at 5 µg/mL (Penicillium italicum [1]) [mm] | zone of inhibition at 5 µg/mL [2] [mm] | zone of inhibition at 5 µg/mL (Candida albicans [3]) [mm] | zone of inhibition at 5 µg/mL (Staphylococcus aureus [4]) [mm] | zone of inhibition at 5 µg/mL (Pseudomonas aeruginosa [5]) [mm] | zone of inhibition at 5 µg/mL (Bacillus subtilis [6]) [mm] | zone of inhibition at 5 µg/mL (Escherichia coli [7]) [mm] | zone of inhibition at 2.5 µg/mL (Aspergillus fumigatus [8]) [mm] | zone of inhibition at 2.5 µg/mL (Penicillium italicum [9]) [mm] | zone of inhibition at 2.5 µg/mL [10] [mm] | zone of inhibition at 2.5 µg/mL (Candida albicans [11]) [mm] | zone of inhibition at 2.5 µg/mL (Staphylococcus aureus [12]) [mm] | zone of inhibition at 2.5 µg/mL (Pseudomonas aeruginosa [13]) [mm] | zone of inhibition at 2.5 µg/mL (Bacillus subtilis [14]) [mm] | zone of inhibition at 2.5 µg/mL (Escherichia coli [15]) [mm] | zone of inhibition at 1.25 µg/mL (Aspergillus fumigatus [16]) [mm] | zone of inhibition at 1.25 µg/mL (Penicillium italicum [17]) [mm] | MIC (Hepatitis C virus) [µg/mL] | MIC (Measles morbillivirus) [µg/mL] | pIC50 [25] | other results
1 | O=C1/C(=N/Nc2cccc([N+](=O)[O-])c2)CCCc2ccccc21 | 0 | 19 | 15 | 10 | 0 | 19 | 12 | 11 | 0 | 12 | 8 | 6 | 0 | 13 | 5 | 8 | 0 | 1.04 (≈ 3.37 µM) | 6.11 (≈ 19.8 µM) | 4.25 | zone of inhibition at 1.25 µg/mL [18]: 9 mm; zone of inhibition at 1.25 µg/mL (Candida albicans [19]): 5 mm; zone of inhibition at 1.25 µg/mL (Staphylococcus aureus [20]): 0 mm; zone of inhibition at 1.25 µg/mL (Pseudomonas aeruginosa [21]): 0 mm; zone of inhibition at 1.25 µg/mL (Bacillus subtilis [22]): 8 mm; zone of inhibition at 1.25 µg/mL (Escherichia coli [23]): 0 mm; Activity [24]: 81.1%; Activity (MC-38): Active; Ratio [26]: 4.53; Ratio [27]: 4.5; zone of inhibition at 5 µg/mL (Aspergillus fumigatus [28]): 20 mm
2 | NC(=O)c1ncn([C@@H]2O[C@H](CO)[C@@H](O)[C@H]2O)n1 [RIBAVIRIN] |  |  |  |  |  |  |  |  |  |  |  |  |  |  |  |  |  | 16.1 (≈ 66.1 µM) | 77.9 (≈ 319 µM) |  | 
3 | O=C1O[C@H]([C@@H](O)CO)C(O)=C1O |  |  |  |  |  |  |  |  |  |  |  |  |  |  |  |  |  |  |  |  | Activity [24]: 79%
4 | c1ccc2c(c1)CCCc1nnc3nncn3c1-2 | 8 | 18 | 9 | 14 | 0 | 16 | 9 | 0 | 0 | 9 | 4 | 8 | 0 | 7 | 0 | 0 | 0 |  |  |  | zone of inhibition at 1.25 µg/mL [18]: 0 mm; zone of inhibition at 1.25 µg/mL (Candida albicans [19]): 0 mm; zone of inhibition at 1.25 µg/mL (Staphylococcus aureus [20]): 5 mm; zone of inhibition at 1.25 µg/mL (Pseudomonas aeruginosa [21]): 0 mm; zone of inhibition at 1.25 µg/mL (Bacillus subtilis [22]): 4 mm; zone of inhibition at 1.25 µg/mL (Escherichia coli [23]): 0 mm; zone of inhibition at 5 µg/mL (Aspergillus fumigatus [28]): 10 mm
5 | O=C1/C(=N/Nc2ccccc2)CCCc2ccccc21 |  |  |  |  |  |  |  |  |  |  |  |  |  |  |  |  |  | 1.07 (≈ 4.05 µM) | 6.12 (≈ 23.2 µM) | 4.25 | Activity (MC-38): Active; Ratio [26]: 4.4; Ratio [27]: 4.3
6 | CN(C/C=C/C#CC(C)(C)C)Cc1cccc2ccccc12 [TERBINAFINE] | 19 | 21 | 19 | 15 | 11 | 22 | 27 | 18 | 9 | 13 | 10 | 6 | 5 | 18 | 20 | 11 | 4 |  |  |  | zone of inhibition at 1.25 µg/mL [18]: 9 mm; zone of inhibition at 1.25 µg/mL (Candida albicans [19]): 6 mm; zone of inhibition at 1.25 µg/mL (Staphylococcus aureus [20]): 4 mm; zone of inhibition at 1.25 µg/mL (Pseudomonas aeruginosa [21]): 0 mm; zone of inhibition at 1.25 µg/mL (Bacillus subtilis [22]): 11 mm; zone of inhibition at 1.25 µg/mL (Escherichia coli [23]): 13 mm; zone of inhibition at 5 µg/mL (Aspergillus fumigatus [28]): 24 mm
7 | Cc1c(C)c2c(c(C)c1O)CCC(C)(C(=O)O)O2 (stereo unspecified) [TROLOX] |  |  |  |  |  |  |  |  |  |  |  |  |  |  |  |  |  |  |  | 4.23 | 
8 | COc1ccc(N/N=C2\CCCc3ccccc3C2=O)cc1 |  |  |  |  |  |  |  |  |  |  |  |  |  |  |  |  |  | 1.01 (≈ 3.43 µM) | 6.01 (≈ 20.4 µM) | 4.27 | Activity [24]: 83.9%; Activity (MC-38): Active; Ratio [26]: 4.9; Ratio [27]: 4.8
